From PubChem
CCR6 antag – CCR6 receptor antagonists, primary screen, cell-based, CHO-K1, luminescence, beta-arrestin, uHTS. C-C chemokine receptor type 6 (Homo sapiens), P51684. AID 493098, 2011. CHO-K1 CCR6 PathHunter beta-arrestin, CCL20-stimulated. 340,000 compounds, 0.49% hits. inhibition, % at 20 µM;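 active = compounds whose inhibition of the agonist-driven luminescence signal at 20 µM reaches about 50%, limit read from the data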;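 also: cells stimulated with CCL20 at 14 nM final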
APJ antagonist – antagonists of human apelin receptor APJ, primary screen, CHO-K1 cells, beta-arrestin complementation, luminescence; P35414; inhibition, % at 20 µM; 330,000 compounds, 0.32% hits;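 active = inhibition above about 40% at 20 µM, limit read from the data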;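 also: cells challenged with 10 nM apelin-13 agonist together with compound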
Target sequence (P35414 whole entry, looked up): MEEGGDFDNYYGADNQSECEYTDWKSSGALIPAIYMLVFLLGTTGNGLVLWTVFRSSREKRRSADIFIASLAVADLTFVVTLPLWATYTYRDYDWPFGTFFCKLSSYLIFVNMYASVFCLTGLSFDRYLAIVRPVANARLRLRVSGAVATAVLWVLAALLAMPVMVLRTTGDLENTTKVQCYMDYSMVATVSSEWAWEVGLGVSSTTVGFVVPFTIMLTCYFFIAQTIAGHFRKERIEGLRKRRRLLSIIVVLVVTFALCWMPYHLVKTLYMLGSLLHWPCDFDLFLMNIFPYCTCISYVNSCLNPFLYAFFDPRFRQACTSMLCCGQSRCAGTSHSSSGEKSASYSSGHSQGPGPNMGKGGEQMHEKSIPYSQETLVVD
PKA-R1A activ – activators of PKA-R1A holoenzyme, primary screen, biochemical, fluorescence polarization, Cy5-IP20, bovine R1A, mouse PKAc; PKA-R1A dissociation; scaled: DMSO 0%, 113 µM cGMP 100%; activation, % at 11.4 µM; 340,000 compounds, 0.083% hits; AID 504707, 2011;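 active = percent activation above the mean of all tested compounds plus 3 SD, cut at about 19% in these data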;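 also: higher means more PKAc released from R1A so a rise in polarization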
CXCR6 inh – CXCR6 receptor inhibitors, primary screen, cell-based, beta-arrestin, luminescence, CHO-K1 PathHunter, 1536-well; 360,000 compounds, 0.36% hits; C-X-C chemokine receptor type 6 (Homo sapiens), O00574; inhibition, % at 20 µM; AID 602244, 2012; in the data active = inhibition above about 34%, passing the limit was not always enough;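 also: antagonist mode with CXCL16 agonist at 10 nM final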
PKA-R2B activ – activators of PKA-R2B holoenzyme, primary screen, biochemical, fluorescence polarization, Cy5-IP20, human; PKA-R2B holoenzyme dissociation; R2B truncated from residue 108, S112A mutant; 0% DMSO only, 100% 113 µM cGMP; activation, % at 11.4 µM; 340,000 compounds, 0.079% hits; AID 504700, 2011;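 active = activation above a cutoff set at the mean over all compounds plus 3 SD, cut at about 18% in these data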;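 also: higher means more holoenzyme dissociation and a rise in polarization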
APJ agonist – agonists of human apelin receptor APJ, primary screen, CHO-K1 cells, PathHunter beta-arrestin, luminescence; P35414; 0% DMSO wells, 100% apelin; activation, % at 20 µM; 330,000 compounds, 0.11% hits;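 active = activation more than six SD over the plate average, tested at 20 µM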
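Assay system – PathHunter CHO-K1 APJ (AGTRL-1) beta-arrestin reporter cells · Compound – one dose, 20 µM compound, 1% DMSO · Timing – compound 90 min 25 °C, reagent 1 h · Measured by – luminescence from split beta-galactosidase complementation, Galacton Star/Emerald II substrate · Measure – beta-arrestin recruitment to APJ as agonist activity, luminescent signal · Benchmarks – DMSO vs Apelin-13 10 nM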
APJ antag conf – APJ antagonists blocking beta-arrestin recruitment, confirmation, cell-based, luminescence, single concentration, uHTS hits; inhibition, % at 20 µM; AID 2766, 2010; shares compounds with APJ antagonist; antagonist mode; 950 compounds, 66% hits; in the data active = inhibition above about 50%
Numbers stand for hits; i = inactive; nt = not tested or not shown. Only some compounds are listed: those with a hit (about 0.88% of all), similar ones and a draw of the others.

SMILES | CCR6 antag | APJ antagonist | PKA-R1A activ | CXCR6 inh | PKA-R2B activ | APJ agonist | APJ antag conf
C/C=C/C1=CC(=O)C[C@H](c2ccc(F)cc2)C1 | i | i | i | i | i | i | nt
C/C(=N\O)C(=O)C(CN1CCCCC1)CN1CCCCC1 | 51 | 42 | i | i | i | i | i
CCOc1cc(/C=C2\NC(=O)NC2=O)cc([N+](=O)[O-])c1O | i | 43 | i | i | i | i | i
CCC(c1nc2ccccc2[nH]1)N(C(=O)C1=NNC(=O)CC1)c1ccccc1 (stereo not given) | nt | nt | nt | i | nt | nt | nt
COc1cc(/C=C2\CC/C(=C\c3cc(OC)c(OC)c(OC)c3)C2=O)cc(OC)c1OC | i | i | i | i | i | i | nt
O=C(CNc1cccc(Cl)c1)c1ccc(Br)cc1 | 62 | 69 | i | i | i | i | 90
COc1ccc(C(NC(=O)C2CCN(CCOc3ccc(Cl)cc3)CC2)c2cccs2)cc1 (stereo not given) | nt | nt | nt | i | nt | nt | nt
CC(C)(C)NC(=O)C1c2ccccc2OCC(=O)N1CCCN1CCOCC1 (stereo not given) | nt | nt | nt | i | nt | nt | nt
CC(=O)c1ccc(N2CCN(C(=S)NCc3ccco3)CC2)cc1 | i | 45 | i | i | i | i | i
COc1cc2c(cc1OC)C(c1cccc([N+](=O)[O-])c1)NC(=O)C2 (stereo not given) | i | i | i | i | i | i | nt
CC1(C(=O)NS(=O)(=O)c2ccc3c(c2)CCO3)CCN1C(=O)c1ccccc1CCc1ccccc1 (stereo not given) | nt | nt | nt | i | nt | nt | nt
COc1cc(/C=C2\SC(c3ccc(C)cc3)=NC2=O)cc(OC)c1O | 65 | 56 | i | i | i | i | 77
CCN1CCN(C(=O)/C=C/c2ccc(C)o2)CC1 | i | i | i | i | i | i | nt
O=C(CNc1ccc(Br)cc1)c1ccccc1 | 81 | 94 | i | 45 | i | i | 104
COc1ccc(/C=N\Nc2ccc([N+](=O)[O-])cc2)c(C(=O)O)c1OC | i | 47 | i | i | i | i | 60
COc1ccc(NC2(c3ccccc3)OC(=O)c3ccccc32)cc1 (stereo not given) | i | i | i | i | i | i | nt
COc1ccc(CN2C(=O)c3ccccc3C2c2nnnn2C(C)C)cc1 (stereo not given) | nt | nt | nt | i | nt | nt | nt
Cc1cc(C)c(NC(=O)COC(=O)c2ccc([N+](=O)[O-])s2)c(C)c1 | i | i | i | i | i | i | nt
Cc1nc(SCC(=O)c2ccccc2)c(C#N)c(-c2ccco2)c1C(=O)NCc1ccco1 | i | i | i | i | i | i | nt
CC(=O)c1ccc(N=C2C(=O)Nc3ccccc32)cc1 | i | 104 | i | 69 | i | i | 155
Nc1ccc(-c2c3ccc(=O)cc-3oc3cc(O)ccc23)cc1C(=O)O | i | 41 | i | i | i | i | i
O=C1Nc2ccccc2C1=Nc1ccc(F)cc1 | 68 | 49 | i | i | i | i | 119
O=C(CSc1nc2c([nH]c3ccccc32)c(=O)n1-c1ccccc1)NCC1CCCO1 (stereo not given) | 73 | 64 | i | 53 | i | i | 83
CNS(=O)(=O)c1ccc(C)c(S(=O)(=O)NC)c1 | i | i | i | i | i | i | nt
Clc1ccc(NCc2nnc3n2CCCCC3)cc1 | i | 58 | i | i | i | i | i
SMILES | CCR6 antag | APJ antagonist | PKA-R1A activ | CXCR6 inh | PKA-R2B activ | APJ agonist | APJ antag conf
COc1ccc2nc(N(CCN(C)C)C(=O)c3ccc(C(=O)c4ccccc4)cc3)sc2c1 | i | i | i | i | i | i | nt
CSc1cccc(N=C2C(=O)Nc3ccccc32)c1 | 54 | 45 | i | i | i | i | 110
O=C(CNc1ccc(F)cc1)c1ccccc1 | 80 | 76 | i | 53 | i | i | 111
CC(=O)/C(CN1CCCCC1)=N\O | i | i | i | i | i | i | nt
COC(=O)[C@]12CCCCC=C1N(Cc1ccccc1)C(=O)[C@H](CC(=O)NCc1cccs1)C2 | nt | nt | nt | i | nt | nt | nt
CCOc1ccc(N=Nc2c(=O)[nH]n3c(=O)cc(C)[nH]c23)cc1 | i | 47 | i | i | i | i | i
Nc1nc2ccccc2cc1C(=O)NCc1ccc(Cl)cc1Cl | nt | nt | nt | i | nt | nt | nt
O=C1OCC(CO)(CO)N=C1NNc1ccc(Cl)c(Cl)c1 | i | 55 | i | i | i | i | 67
CC(=O)C1=C(c2ccccc2)N(C(C)=O)n2c(C)nnc2S1 | 100 | 105 | i | i | i | i | 152
Cc1cc(C)c2ccc(N)nc2c1O | 62 | 51 | i | 49 | i | i | 59
COc1ccc(-c2sc3ccccc3c2-c2cc(OC)ccc2C=O)cc1 | nt | nt | nt | i | nt | nt | nt
CCCC1NC(=O)c2cccnc2-n2c1nc1ccc(Br)cc1c2=O (stereo not given) | nt | nt | i | i | i | nt | nt
CCNC(=S)NNc1nnc(-c2ccccc2)c(-c2ccccc2)n1 | i | 49 | i | i | i | i | 90
Cc1cc(NC(=O)CSc2nc3sc4c(c3c(=O)n2C)CCCC4)no1 | i | i | i | i | i | i | nt
CC(C)C[C@H](N)c1nnc(S(=O)(=O)Cc2cccc(F)c2)o1 | i | i | i | i | i | i | nt
CCCn1c(=O)c(C(=O)Nc2cccc(C)n2)c(O)c2ccccc21 | i | i | i | i | i | i | nt
CN(C)S(=O)(=O)c1ccc2c(c1)/C(=C/c1cc3c([nH]1)CCCC3)C(=O)N2 | i | 40 | i | i | i | i | i
Cc1cc(C)cc(C(=O)O/N=C(\N)c2ccc(Br)cc2)c1 | i | i | i | i | i | i | nt
CC(C)C[C@@H](CN1CCC[C@H]1CN1C(=O)C(=O)NC[C@@H]1Cc1ccccc1)N1C[C@H](Cc2ccc(O)cc2)N(CC2CCCCCC2)C(=O)C1=O | nt | nt | nt | i | nt | nt | nt
Fc1cc2ncn(Cc3ccccc3)c2cc1F | i | 61 | i | i | i | i | i
Nc1ncnc2c1ncn2[C@@H]1O[C@H](C(=O)NCCCN2CCCC2=O)[C@@H](O)[C@H]1O | nt | nt | nt | i | nt | nt | nt
Cc1ccc(N=c2ssnc2Cl)cc1 | i | i | i | i | i | i | nt
CCN(CC)CCN(C(=O)c1ccc(C(=O)c2ccccc2)cc1)c1nc2ccc(OC)cc2s1 | i | 51 | i | i | i | i | i
CCNC1=C(Cl)C(=O)c2ccccc2C1=O | i | i | i | i | i | i | nt
